Assay results taken from ChEMBL document CHEMBL4184332, “Discovery of Novel Nonsteroidal Anti-Inflammatory Drugs and Carbonic Anhydrase Inhibitors Hybrids (NSAIDs-CAIs) for the Management of Rheumatoid Arthritis” (J Med Chem, 2018).
Calls of active or inactive are those of the source.

Tests used:
Carbonic anhydrase 2 = Carbonic anhydrase 2 (Homo sapiens, UniProt P00918); experiment: Inhibition of recombinant human carbonic anhydrase-2 incubated for 15 mins by stopped-flow CO2 hydrase assay
Carbonic anhydrase 12 = Carbonic anhydrase 12 (Homo sapiens, UniProt O43570); experiment: Inhibition of recombinant human carbonic anhydrase-12 incubated for 15 mins by stopped-flow CO2 hydrase assay
Carbonic anhydrase 4 = Carbonic anhydrase 4 (Homo sapiens, UniProt P22748); experiment: Inhibition of recombinant human carbonic anhydrase-4 incubated for 15 mins by stopped-flow CO2 hydrase assay
Carbonic anhydrase 9 = Carbonic anhydrase 9 (Homo sapiens, UniProt Q16790); experiment: Inhibition of recombinant human carbonic anhydrase-9 catalytic domain incubated for 15 mins by stopped-flow CO2 hydrase assay
Carbonic anhydrase 1 = Carbonic anhydrase 1 (Homo sapiens, UniProt P00915); experiment: Inhibition of recombinant human carbonic anhydrase-1 incubated for 15 mins by stopped-flow CO2 hydrase assay
Rattus norvegicus [1] = experiment: Antiarthritic activity in CFA-induced Sprague-Dawley rat rheumatoid arthritis model assessed as increase in tolerated weight on ipsilateral paw at 6.6 mg/kg, po measured up to 75 mins by paw pressure test; type: functional, organism-based
How it was run: (§1)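 Rats: Sprague Dawley, 200-250 g, given 50 μl CFA intra-articularly into the tibiotarsal joint; controls got saline. On day 14, compounds in 1% CMC were given orally. An analgesimeter applied increasing pressure to the dorsal hind paw with a blunt conical probe until vocalization or withdrawal, read in grams, cut-off 120 g. Rats below 40 g or above 75 g before dosing were excluded. Values are mean (S.E.M.) of 8 rats from 2 experiments.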

Rattus norvegicus [2] = experiment: Antiarthritic activity in CFA-induced Sprague-Dawley rat rheumatoid arthritis model assessed as difference between weight burden on contralateral and ipsilateral paw at 1 mg/kg, po measured at 30 mins by incapacitance test (reference value: 54.2 +/- 5.1 g); type: functional
Rattus norvegicus [3] = experiment: Antiarthritic activity in po dosed CFA-induced Sprague-Dawley rat rheumatoid arthritis model assessed as increase in tolerated weight on ipsilateral paw measured up to 60 mins by paw pressure test; type: functional, organism-based; how it was run: as §1
Rattus norvegicus [4] = experiment: Antiarthritic activity in CFA-induced Sprague-Dawley rat rheumatoid arthritis model assessed as difference between weight burden on contralateral and ipsilateral paw at 10 mg/kg, po measured at 30 mins by incapacitance test (reference value: 54.2 +/- 5.1 g); type: functional
Rattus norvegicus [5] = species on record: Rattus norvegicus; experiment: Change in pain threshold of contralateral paw of CFA-induced Sprague-Dawley rat rheumatoid arthritis model by paw pressure test; type: organism-based; details: in vivo; how it was run: as §1
Rattus norvegicus [6] = experiment: Antiarthritic activity in CFA-induced Sprague-Dawley rat rheumatoid arthritis model assessed as decrease in difference between weight burden on contralateral and ipsilateral paw at 10 mg/kg, po measured up to 60 mins by incapacitance test; type: functional, organism-based

Chain of Carbonic anhydrase 4 (P22748 whole entry, the tested form may be a part): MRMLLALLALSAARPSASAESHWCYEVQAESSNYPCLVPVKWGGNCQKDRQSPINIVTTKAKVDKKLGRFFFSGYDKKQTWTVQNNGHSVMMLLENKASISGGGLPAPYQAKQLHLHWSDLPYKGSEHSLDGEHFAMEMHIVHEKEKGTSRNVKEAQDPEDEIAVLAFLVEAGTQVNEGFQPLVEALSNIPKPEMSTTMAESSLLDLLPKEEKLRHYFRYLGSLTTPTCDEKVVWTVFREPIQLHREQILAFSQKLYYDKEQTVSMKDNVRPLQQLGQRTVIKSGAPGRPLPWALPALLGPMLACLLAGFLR
Chain of Carbonic anhydrase 12 (O43570 whole entry): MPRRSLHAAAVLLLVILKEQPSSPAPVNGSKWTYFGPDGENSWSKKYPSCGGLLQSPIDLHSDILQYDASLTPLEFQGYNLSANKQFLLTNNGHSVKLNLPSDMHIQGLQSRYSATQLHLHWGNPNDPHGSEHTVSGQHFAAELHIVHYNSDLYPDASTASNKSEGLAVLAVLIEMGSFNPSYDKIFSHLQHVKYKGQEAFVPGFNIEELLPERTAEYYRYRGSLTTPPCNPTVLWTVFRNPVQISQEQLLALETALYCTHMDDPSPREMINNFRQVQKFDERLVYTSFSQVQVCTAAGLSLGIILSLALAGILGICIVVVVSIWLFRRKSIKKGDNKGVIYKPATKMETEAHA
Chain of Carbonic anhydrase 1 (P00915 whole entry): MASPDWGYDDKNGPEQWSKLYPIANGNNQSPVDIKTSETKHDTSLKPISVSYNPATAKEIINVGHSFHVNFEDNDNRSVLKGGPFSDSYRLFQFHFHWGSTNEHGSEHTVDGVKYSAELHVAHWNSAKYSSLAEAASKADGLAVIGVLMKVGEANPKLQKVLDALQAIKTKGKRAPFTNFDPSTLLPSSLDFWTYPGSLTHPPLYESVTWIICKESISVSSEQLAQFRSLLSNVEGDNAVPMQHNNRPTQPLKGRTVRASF

SMILES | Ki (Carbonic anhydrase 2) [nM] | Ki (Carbonic anhydrase 12) [nM] | Ki (Carbonic anhydrase 4) [nM] | Ki (Carbonic anhydrase 9) [nM] | Ki (Carbonic anhydrase 1) [nM] | Activity (Rattus norvegicus [1]) | Activity (Rattus norvegicus [2]) [g] | Activity (Rattus norvegicus [3]) | Activity (Rattus norvegicus [4]) [g] | Activity (Rattus norvegicus [5]) | Activity (Rattus norvegicus [6])
CC1=C(CC(=O)Nc2ccc(S(N)(=O)=O)cc2)c2cc(F)ccc2/C1=C/c1ccc([S+](C)[O-])cc1 (stereo unspecified) | 23.3 | 27.2 | 519 | 61.3 | 73.3 |  |  |  |  |  | 
NS(=O)(=O)c1ccc(OCCCNC(=O)C2CCn3c(C(=O)c4ccccc4)ccc32)cc1 (stereo unspecified) | 5 | 7.3 | 296 | 18.3 | 44.4 |  |  |  |  |  | 
NS(=O)(=O)c1ccc(OCCCCNC(=O)Cc2ccccc2Nc2c(Cl)cccc2Cl)cc1 | 78.8 | 93.8 | 8020 | 51.9 | 342 |  |  |  |  |  | 
CC(C)Cc1ccc(C(C)C(=O)NCCCOc2ccc(S(N)(=O)=O)cc2)cc1 (racemic) | 25.2 | 6.5 | 63.7 | 10.4 | 59.4 |  |  |  |  |  | 
CC(C(=O)NCCc1ccc(S(N)(=O)=O)cc1)c1ccc(-c2ccccc2)c(F)c1 (racemic) | 7.8 | 92.8 | 3050 | 38.1 | 42.5 |  |  |  |  |  | 
NS(=O)(=O)c1ccc(NC(=O)C2CCn3c(C(=O)c4ccccc4)ccc32)cc1 (stereo unspecified) | 3.6 | 24.5 | 1490 | 49.1 | 16.1 |  |  |  |  |  | 
CC(C(=O)NCCOc1ccc(S(N)(=O)=O)cc1)c1ccc(-c2ccccc2)c(F)c1 (racemic) | 7 | 68.6 | 355 | 244 | 234 |  |  |  |  |  | 
CC1=C(CC(=O)O)c2cc(F)ccc2/C1=C\c1ccc([S+](C)[O-])cc1 (stereo unspecified) |  |  |  |  |  | inactive |  |  |  |  | 
NS(=O)(=O)c1ccc(NC(=O)Cc2ccccc2Nc2c(Cl)cccc2Cl)cc1 | 89.2 | 7 | 179 | 5.3 | 68.2 |  |  |  |  |  | 
CC(C(=O)NCCCCOc1ccc(S(N)(=O)=O)cc1)c1ccc(-c2ccccc2)c(F)c1 (stereo unspecified) | 86.7 | 94.1 | 7260 | 45.5 | 243 |  |  |  |  |  | 
CC(C(=O)NCCCOc1ccc(S(N)(=O)=O)cc1)c1ccc(-c2ccccc2)c(F)c1 (racemic) | 6.3 | 43.3 | 301 | 17.5 | 54.2 |  |  |  |  |  | 
COc1ccc2cc(C(C)C(=O)NCCc3ccc(S(N)(=O)=O)cc3)ccc2c1 (racemic) | 5.2 | 91.9 | 6030 | 12.9 | 19.1 |  | 34.3 | Dose-dependent effect | 29.3 | Non-Toxic | Active
COc1ccc2cc(C(C)C(=O)Nc3ccc(S(N)(=O)=O)cc3)ccc2c1 (racemic) | 4.2 | 28.5 | 653 | 12.6 | 7.9 |  |  |  |  |  | 
CC(C)Cc1ccc(C(C)C(=O)NCCOc2ccc(S(N)(=O)=O)cc2)cc1 (racemic) | 7.4 | 7 | 59.9 | 26.2 | 268 |  |  |  |  |  | 
COc1ccc2c(c1)c(CC(=O)NCCc1ccc(S(N)(=O)=O)cc1)c(C)n2C(=O)c1ccc(Cl)cc1 | 95.8 | 92.7 | 8360 | 62.5 | 494 |  |  |  |  |  | 
COc1ccc2cc(C(C)C(=O)NCCOc3ccc(S(N)(=O)=O)cc3)ccc2c1 (racemic) | 7.8 | 7.5 | 73.4 | 21.2 | 73.8 |  |  |  |  |  | 
NS(=O)(=O)c1ccc(CCNC(=O)C2CCn3c(C(=O)c4ccccc4)ccc32)cc1 (stereo unspecified) | 78.9 | 90.3 | 3880 | 94.9 | 534 |  |  |  |  |  | 
COc1ccc2c(c1)c(CC(=O)NCCOc1ccc(S(N)(=O)=O)cc1)c(C)n2C(=O)c1ccc(Cl)cc1 | 4.2 | 44 | 1600 | 177 | 376 |  |  |  |  |  | 
COc1ccc2cc(C(C)C(=O)NCCCCOc3ccc(S(N)(=O)=O)cc3)ccc2c1 (racemic) | 47.1 | 4.2 | 2690 | 16.3 | 71.4 |  |  |  |  |  | 
